Bioassay records as filed in PubChem BioAssay.
TPT1 inh: C. albicans TPT1 enzyme inhibition. recombinant caTPT1, FP RNA substrate dephosphorylation. inhibition, % at 5 µM. 300,000 tested, 0.81% active;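 active = inhibition above the mean of all tested compounds plus 3 SD, set per screening campaign, cut at about 24% in these data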
IDE act: boosts human insulin-degrading enzyme activity in HEK cells; activation, % at 5.96 µM; P14735; 340,000 tested, 0.073% active; FAbeta-B cleavage, fluorescence polarization; 0% vehicle, 100% cell-free pure enzyme wells;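 active = activation above the mean of all tested compounds plus 3 SD, set per screening campaign, cut at about 17% in these data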
IDE inh: inhibitors of human insulin-degrading enzyme in cells; P14735; HEK cells, FAbetaB cleavage, fluorescence polarization; inhibition, % at 5.59 µM; 320,000 tested, 0.41% active; AID 434962;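 active = percent inhibition above the average of all tested compounds plus 3 SD, set per screening campaign, cut at about 16% in these data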;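 note: IDE supplied by intact live HEK cells; FP after avidin binding of uncleaved biotin substrate so inhibition keeps polarization high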
CSN inh: inhibitors of human CSN-mediated cullin deneddylation; inhibition, % at 12.5 µM; 360,000 tested, 0.38% active; Q92905; Purified CSN, SCF-Nedd8-OG deneddylation, fluorescence polarization;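 active = pattern-corrected inhibition above about 35%, with an unprinted fluorescence ratio check between 0.5 and 1.5, limit read from the data, passing the limit was not always enough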
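Test system: Human Csn5 produced in HEK293T cells | Compound: 12.5 µM single point | Times: 90 min, room temperature | Signal: Fluorescence polarization readout | Read-out basis: % inhibition of substrate cleavage by Csn5 | Controls: no-enzyme wells high, enzyme-with-substrate wells low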
Rpn11 inh: blocks the human proteasome subunit Rpn11; calls only at 20 µM; human 26S proteasome, Ub4-pepOG fluorescence polarization; 20S core pre-blocked with epoxomicin; AID 588493; 360,000 tested, 0.59% active;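 active = inhibition at 20 µM, scaled to each plate's controls, above about 33%, limit read from the data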
HNF4A DNA FP: change in binding of human HNF4 alpha to DNA; HNF4a-FITC DNA binding, fluorescence polarization, 1 h; 360,000 tested, 0.3% active; activity change, % at 10 µM; in the data active = activity change above about 30%, passing the limit was not always enough
Target sequence (P41235 whole entry, looked up): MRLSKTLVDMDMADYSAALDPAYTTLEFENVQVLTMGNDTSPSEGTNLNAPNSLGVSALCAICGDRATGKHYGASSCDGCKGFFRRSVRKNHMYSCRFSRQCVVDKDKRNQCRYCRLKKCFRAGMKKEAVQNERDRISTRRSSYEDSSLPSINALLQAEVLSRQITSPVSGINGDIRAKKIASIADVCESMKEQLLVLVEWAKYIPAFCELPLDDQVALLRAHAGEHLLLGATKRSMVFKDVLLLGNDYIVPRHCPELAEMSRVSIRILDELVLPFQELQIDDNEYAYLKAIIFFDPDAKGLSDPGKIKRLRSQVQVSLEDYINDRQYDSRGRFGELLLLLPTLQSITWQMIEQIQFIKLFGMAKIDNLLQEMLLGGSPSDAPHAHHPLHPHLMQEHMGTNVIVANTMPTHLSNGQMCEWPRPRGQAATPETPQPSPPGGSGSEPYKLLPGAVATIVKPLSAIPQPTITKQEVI
Of the large screens only hits and unclear results are named; the others gave an inactive call. Only some compounds are listed: those with a hit (about 1.7% of all), similar ones and a draw of the others.

O=C(N1CCCCC1)C1(c2ccccc2)CCCCC1	CSN inh 37.3
O=C(c1ccc(-c2ccccc2)cc1)N1CCN(c2ncccn2)CC1	none
Cc1ccc2c(c1)c1nc3ccccc3nc1n2C	none
CC(=O)Nc1ccc(NC(=O)COC(=O)c2n[nH]c3ccccc23)cc1	IDE act 19.2
O=C(c1cc2nc(-c3ccco3)cc(C(F)(F)F)n2n1)N1CCN(c2ccccn2)CC1	none
CCOC(=O)C1=C(C)NC(=O)NC1c1ccc(C)o1 (configuration not stated)	none
CNC[C@H](Cc1ccccc1)NC[C@@H](Cc1cccc2ccccc12)NCCc1ccc(C)cc1	IDE act 18
CC(C)(C)c1ccc(COn2c(=O)c(-c3ccco3)[n+]([O-])c3ccccc32)cc1	none
CCS(=O)(=O)c1nc(S(=O)(=O)c2ccc(C)cc2)c(NCCCN2CCCC2=O)s1	none
CC(=O)N1CCC2(CC1)C(C#N)=C(N)Oc1c2sc2nc(C)cc(C)c12	none
CCCCCCc1cc2cc(C(=O)OCC)c(=O)oc2cc1O	none
CCOc1cc(/C=C2/C(=N)N3C(=NC2=O)SN=C3S(=O)(=O)C(C)C)ccc1OC(=O)c1ccco1	HNF4A DNA FP 38.6 (not shown: Rpn11 inh)
Cc1cccc(C)c1NC(=O)CSc1nnc(C)n1CC1CCCO1 (configuration not stated)	HNF4A DNA FP 115
O=C(COc1cc(Cl)ccc1Cl)Nc1ccc2c(c1)CCC2	none
CCOc1ccc(C(=O)Nc2cc(NC(=O)c3ccc(OCC)c(Cl)c3)cc(C(=O)O)c2)cc1Cl	CSN inh 48.8 (no result: TPT1 inh, IDE inh)
O=C(NCC(=O)N1CCN(S(=O)(=O)c2ccc3c(c2)OCCO3)CC1)c1ccccc1F	none (no result: TPT1 inh)
Cc1sc2ncn(CC(=O)NCCCC(=O)N3CCN(c4ccccc4)CC3)c(=O)c2c1C	CSN inh 76
CCc1ccccc1NC(=O)/C(C#N)=C/c1ccc(Sc2ccccc2)o1	none
Cc1ccc(S(=O)(=O)N/N=C/c2cccc(OC3CSC3)c2)cc1	none
COc1ccc(N=CC2=C(O)CC(c3ccccc3)CC2=O)c(OC)c1 (configuration not stated)	none
C#CCOCCOCCOCCNc1nc(N2CCN(C(=O)CCCCCCCCCCNC(=O)Cn3cc(C[C@@H](C)O)nn3)CC2)nc(N2CCN(C(=O)CCCCCCCCCCNC(=O)[C@@H]([C@H](C)CC)n3cc(CCCCCN)nn3)CC2)n1	IDE act 26
Cc1cccc(C(=O)c2cn[nH]c2-c2ccc(C)cc2O)c1	none
C#CCOCCOCCOCCNc1nc(N2CCN(C(=O)CCCCCCCCCCNC(=O)Cn3cc(CCCCCN)nn3)CC2)nc(N2CCN(C(=O)CCCCCCCCCCNC(=O)Cn3cc(C[C@@H](C)O)nn3)CC2)n1	IDE act 22
O=C(Cn1nc(CNc2ccc(Cl)cc2)[n+]2c1CCCCC2)c1ccccc1	none
CCOc1ccccc1-n1c(SCC(=O)N(C(C)C)C(C)C)nnc1-c1cccnc1	none
CC(=O)Nc1ccc(NS(=O)(=O)c2ccc(-c3cnc(C4CC4)o3)cc2)cc1	none
COc1ccccc1C(=O)N=Nc1c(O)[nH]c2ccc([N+](=O)[O-])cc12	none (no result: TPT1 inh, IDE inh)
Cn1ccc2c(-c3ccc4c(c3)OCCO4)cc3c(c21)C1CCC3O1 (configuration not stated)	none (no result: TPT1 inh, IDE act, IDE inh)
O=c1[nH]c2ccc(N=Cc3c(O)ccc4cc(Br)ccc34)cc2[nH]1	CSN inh 42.4 (no result: TPT1 inh, IDE inh)
Cc1ccc(Cl)cc1NC(=S)N(Cc1cccnc1)Cc1ccccc1Cl	none
O=C(CSc1nnc2scc(-c3ccccc3)n12)Nc1nsc(-c2ccc(Cl)cc2)n1	CSN inh 47
Cn1cccc1Cc1nnc(SCC(=O)Nc2ccccc2F)n1-c1ccc(F)cc1	none
O=C(Nc1ccccc1C(F)(F)F)NC1(C(=O)N2CCOCC2)CCCCC1	CSN inh 43 (not shown: TPT1 inh, IDE inh, Rpn11 inh)
CCOC(=O)c1cnc(-n2cc(C)cn2)nc1NCc1ccc2c(c1)OCO2	HNF4A DNA FP 48.0
Cc1nnc(NC(=O)c2sc3nc(-c4cccs4)cc(C(F)(F)F)c3c2N)s1	TPT1 inh 47.0, IDE inh 19.1, CSN inh 106.1 (not shown: Rpn11 inh)
Cc1cc2cc3c(cc2nc1SCc1ccc(C(=O)O)cc1)OCCO3	none
Cc1oc(-c2ccccc2)cc1C(=O)NCc1ccncc1	none
Cn1c(SCC(=O)c2ccccc2)nnc1-c1ccncc1	none
O=C(Nn1cnc2ccccc2c1=O)c1ccccc1Cl	none
Cc1cccc(C)c1OCC(=O)Nn1c(=O)[nH]c2ccccc2c1=O	none
COc1ccc(C(CC(=O)N2CCCC2)c2c(OC)cc(OC)c3c(-c4ccccc4)cc(=O)oc23)cc1 (configuration not stated)	CSN inh 36.3
COc1ccc(OC)c(NC(=O)CCC(=O)N(Cc2ccc(OC)c(OC)c2)c2nccs2)c1	CSN inh 43
CC1CCN(C(=O)CCNC(=O)Cn2cnc3sc4c(c3c2=O)CCCC4)CC1	CSN inh 125
OCCN(CCO)c1cc2c3ccccc3ccc2c2ccccc12	CSN inh 44.6 (no result: TPT1 inh, IDE inh)
COCCCn1c(SCCc2ccccc2)nc2cc(OC)c(OC)cc2c1=N	none
COc1ccc(CCNC(=O)Cn2cnc3c2c(=O)n(C)c(=O)n3C)cc1OC	none
CCOc1ccc2c(c1)S/C(=C\c1cccs1)C(=O)N2	CSN inh 39.5
CCN(CC)c1ccc2c(-c3ccc(S(=O)(=O)O)cc3S(=O)(=O)[O-])c3ccc(=[N+](CC)CC)cc-3oc2c1	IDE act 27
COc1ccc(NC(=O)c2cc([N+](=O)[O-])ccc2N2CCCCC2)cc1	HNF4A DNA FP 30.7
COC(=O)c1cc(C(=O)OCC(=O)c2ccc3c(c2)NC(=O)CO3)cc([N+](=O)[O-])c1	CSN inh 70 (no result: TPT1 inh, IDE inh)
CCOC(=O)/C(C#N)=C/c1c(N2CCN(C)CC2)nc2c(C)cccn2c1=O	none (no result: TPT1 inh, IDE inh)
CC1Cc2nc(SCC(=O)Nc3ccc(F)cc3)n(C)c(=O)c2S1 (configuration not stated)	none
Cc1c(CN2CCC(CO)(CCOc3ccccc3)CC2)[nH]c2c(Cl)cccc12	IDE act 28.1
Cc1ccc(OCCOCCN2CCCC2)c(Br)c1	none
Cc1ccc(S(=O)(=O)N2C[C@H]3[C@H]4C(=O)N(c5ccccc5)C(=O)[C@H]4CC(=O)[C@H]3[C@@H]2c2ccccc2F)cc1	CSN inh 111 (no result: TPT1 inh, IDE act, IDE inh)
COc1ccc(C(C[N+](=O)[O-])C2(c3ccc(OC)c(OC)c3)C(=O)c3ccccc3C2=O)cc1 (configuration not stated)	IDE inh 16.3
CCOc1ccc(OCC)c(S(=O)(=O)n2ccnc2C)c1	HNF4A DNA FP 47.8
C=CC(=O)Nc1ccc(Nc2nc(NC3CCC(N(C)C)CC3)nc3c2ncn3C(C)C)cc1 (configuration not stated)	CSN inh 37.4 (no result: TPT1 inh)
CC(Oc1ccc(Cl)cc1Cl)C(=O)NCCCn1ccnc1 (configuration not stated)	none
CCOC(=O)C1CCN(S(=O)(=O)c2ccc(-c3cc(C(F)(F)F)n(C)n3)s2)CC1	none (no result: IDE act)
COc1ccc(C2=NOC(Cn3nc(-c4ccccc4)cc3C(=O)NCc3ccc(C)cc3)C2)cc1 (configuration not stated)	CSN inh 35.2 (no result: TPT1 inh)
S=C(NCCCN1CCOCC1)N1CCN(c2ccccc2)CC1	none
COc1ccccc1CCNS(=O)(=O)CCNC(=O)c1ccccc1	none
